The target in series [1] is P2Y purinoceptor 1 (Homo sapiens) (UniProt P47900). Briefly: Activation of recombinant human P2Y1 receptor expressed in human 1321N1 cells assessed as stimulation of calcium mobilization at 10 uM by fluorescence based assay. Format: functional, cell-based.
Series [2] addresses P2Y purinoceptor 12 (Homo sapiens) (UniProt Q9H244). The experiment in a line: Activation of recombinant human P2Y12 receptor expressed in CHOK1 cells assessed as stimulation of beta-arrestin recruitment at 10 uM incubated for 90 mins by luminescence based assay. (Recruitment of arrestin is a read-out of receptor activation apart from second messengers.)
Series [3] deals with T1, 5'-nucleotidase (Rattus norvegicus, UniProt P21588).
T1 sequence (P21588 whole entry): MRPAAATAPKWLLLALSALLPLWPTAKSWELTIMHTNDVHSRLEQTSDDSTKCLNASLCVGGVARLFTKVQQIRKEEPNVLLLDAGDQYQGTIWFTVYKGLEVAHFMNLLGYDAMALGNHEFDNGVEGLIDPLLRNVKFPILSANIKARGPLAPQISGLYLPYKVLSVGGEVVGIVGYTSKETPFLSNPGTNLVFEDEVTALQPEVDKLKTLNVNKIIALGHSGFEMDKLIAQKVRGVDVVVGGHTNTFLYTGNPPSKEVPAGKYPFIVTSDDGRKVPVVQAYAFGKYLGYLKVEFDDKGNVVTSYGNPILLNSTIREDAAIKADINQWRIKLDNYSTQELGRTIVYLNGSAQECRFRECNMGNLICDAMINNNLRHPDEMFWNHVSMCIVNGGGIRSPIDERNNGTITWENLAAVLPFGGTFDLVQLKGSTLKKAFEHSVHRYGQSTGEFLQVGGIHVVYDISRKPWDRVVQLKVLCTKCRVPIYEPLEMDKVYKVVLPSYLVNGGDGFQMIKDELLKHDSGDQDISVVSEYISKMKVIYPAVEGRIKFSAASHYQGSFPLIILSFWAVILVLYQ
Briefly: Inhibition of purified recombinant soluble rat CD73 expressed in Sf9 cells [3H]AMP as substrate incubated for 25 mins by scintillation counting method. An outline of the steps: (§1)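 Radiometric CD73 assay in 25 mM Tris, 140 mM NaCl, 25 mM NaH2PO4, pH 7.4. Enzyme per vial: rat CD73 1.63 ng, human CD73 0.365 ng, MDA-MB-231 membranes 7.4 ng protein. […] 25 min at 37 °C, shaking. Stopped with cold LaCl3/sodium acetate pH 4.0 to precipitate substrate. Filtrate counted by scintillation. Full curves; Ki from IC50 via Cheng–Prusoff.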

Series [4] concerns the target T2, 5'-nucleotidase (Homo sapiens, UniProt P21589). Briefly: Inhibition of purified recombinant soluble human CD73 expressed in Sf9 cells [3H]AMP as substrate incubated for 25 mins by scintillation counting method. In short, it runs like this: as §1
Series [5] addresses T2, 5'-nucleotidase. Briefly: Inhibition of native CD73 in human MDA-MB-231 cell membrane preparations [3H]AMP as substrate incubated for 25 mins by scintillation counting method. In kind it is cell membranes. In short, it runs like this:
as §1

The nature of series [6]: Selectivity index, ratio of Ki for inhibition of purified recombinant soluble rat CD73 expressed in Sf9 cells to Ki for inhibition of purified recombinant soluble human CD73 expressed in Sf9 cells.
Series [7] has as its target T3, Ectonucleotide pyrophosphatase/phosphodiesterase family member 1 (Homo sapiens) (UniProt P22413).
T3 sequence (whole entry): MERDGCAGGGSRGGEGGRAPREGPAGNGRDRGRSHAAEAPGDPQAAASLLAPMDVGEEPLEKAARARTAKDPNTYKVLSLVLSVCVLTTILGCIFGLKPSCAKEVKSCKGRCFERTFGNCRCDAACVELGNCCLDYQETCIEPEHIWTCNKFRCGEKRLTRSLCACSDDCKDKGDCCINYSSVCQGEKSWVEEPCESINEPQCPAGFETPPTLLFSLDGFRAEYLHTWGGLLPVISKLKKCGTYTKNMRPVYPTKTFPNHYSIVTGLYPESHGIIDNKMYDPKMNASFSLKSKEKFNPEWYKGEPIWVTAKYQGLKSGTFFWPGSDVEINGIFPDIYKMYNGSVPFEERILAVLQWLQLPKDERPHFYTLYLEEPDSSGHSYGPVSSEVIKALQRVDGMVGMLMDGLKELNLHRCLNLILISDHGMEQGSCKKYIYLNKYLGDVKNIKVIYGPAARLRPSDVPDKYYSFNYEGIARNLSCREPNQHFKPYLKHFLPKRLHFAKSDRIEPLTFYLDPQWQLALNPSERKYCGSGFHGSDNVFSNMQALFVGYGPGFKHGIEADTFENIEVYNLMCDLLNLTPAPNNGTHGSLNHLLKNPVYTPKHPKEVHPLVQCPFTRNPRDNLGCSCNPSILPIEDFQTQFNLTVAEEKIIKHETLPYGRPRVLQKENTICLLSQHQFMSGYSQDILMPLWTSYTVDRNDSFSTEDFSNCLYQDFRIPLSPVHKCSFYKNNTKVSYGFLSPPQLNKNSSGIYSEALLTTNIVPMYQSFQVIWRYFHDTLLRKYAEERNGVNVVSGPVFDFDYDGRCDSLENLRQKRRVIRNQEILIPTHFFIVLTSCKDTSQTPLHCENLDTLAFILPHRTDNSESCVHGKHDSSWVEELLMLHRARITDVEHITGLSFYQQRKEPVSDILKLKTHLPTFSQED
The experiment in a line: Inhibition of human recombinant NPP1 at 10 uM using p-nitrophenyl thymidine monophosphate substrate incubated for 30 mins by colorimetry.

In series [8] the target is Autotaxin (Homo sapiens) (UniProt Q13822). Briefly: Inhibition of human recombinant NPP2 at 10 uM using p-nitrophenyl thymidine monophosphate substrate incubated for 30 mins by colorimetry.
Series [9] addresses T4, Ectonucleotide pyrophosphatase/phosphodiesterase family member 3 (Homo sapiens) (UniProt O14638).
T4 sequence (whole entry): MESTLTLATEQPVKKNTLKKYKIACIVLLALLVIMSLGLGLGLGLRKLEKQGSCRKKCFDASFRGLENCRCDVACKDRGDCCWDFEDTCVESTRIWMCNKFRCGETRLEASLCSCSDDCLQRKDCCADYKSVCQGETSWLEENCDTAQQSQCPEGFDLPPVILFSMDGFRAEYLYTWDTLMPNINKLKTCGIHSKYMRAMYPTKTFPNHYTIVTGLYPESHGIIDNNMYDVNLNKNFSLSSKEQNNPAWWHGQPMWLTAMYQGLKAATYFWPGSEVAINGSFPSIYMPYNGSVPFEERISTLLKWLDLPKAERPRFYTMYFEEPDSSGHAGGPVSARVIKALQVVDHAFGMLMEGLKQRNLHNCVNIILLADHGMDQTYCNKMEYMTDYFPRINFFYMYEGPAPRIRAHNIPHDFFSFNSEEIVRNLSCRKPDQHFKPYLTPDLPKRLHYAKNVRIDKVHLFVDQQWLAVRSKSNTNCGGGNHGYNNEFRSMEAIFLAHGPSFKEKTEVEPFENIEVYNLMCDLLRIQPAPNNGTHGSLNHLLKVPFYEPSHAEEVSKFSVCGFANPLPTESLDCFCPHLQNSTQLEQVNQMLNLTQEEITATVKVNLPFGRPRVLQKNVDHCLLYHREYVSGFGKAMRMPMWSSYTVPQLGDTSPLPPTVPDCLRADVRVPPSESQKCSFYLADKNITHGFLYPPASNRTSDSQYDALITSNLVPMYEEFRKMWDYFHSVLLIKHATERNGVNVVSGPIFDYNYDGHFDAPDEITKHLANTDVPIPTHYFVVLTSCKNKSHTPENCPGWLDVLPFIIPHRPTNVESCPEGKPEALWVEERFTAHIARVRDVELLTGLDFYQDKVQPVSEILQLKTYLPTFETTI
The experiment in a line: Inhibition of human recombinant NPP3 at 10 uM using p-nitrophenyl thymidine monophosphate substrate incubated for 30 mins by colorimetry.

Series [10] is described as follows: Metabolic stability in human blood plasma assessed as compound degradation at 200 uM incubated for 5 hrs at 37 degC by LC-MS analysis. In kind it is ADME, cell-free. The settings on record: read-out: Drug degradation. An outline of the steps:
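Human plasma from healthy donors added to aqueous compound solution, 200 μM final. Incubated at 37 °C for 5 h. Supernatants analysed by LC-MS as percentage of compound remaining over time. Three separate experiments, each in duplicate.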

Series [11] in a line: Metabolic stability in rat liver microsomes assessed as intact compound level at 200 uM after 2 hrs in presence of NADPH regenerative system at 37 degC by LC-MS analysis. Format: ADME, Microsome. The conditions noted are these: read-out: Stability.
A short description of series [12]: Drug metabolism in rat liver microsomes at 200 uM after 2 hrs in presence of NADPH regenerative system at 37 degC by LC-MS analysis. In kind it is ADME, Microsome. The conditions noted are these: read-out: Drug metabolism. (In general: Microsomes from liver hold many membrane-bound enzymes, among them those of drug oxidation.)
Series [13] addresses T2, 5'-nucleotidase. The experiment in a line: Inhibition of human CD73.
In series [14] the target is T1, 5'-nucleotidase. The experiment in a line: Inhibition of rat CD73. In short, it runs like this:
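Recombinant soluble rat CD73 expressed in Sf9 insect cells (1.63 ng per vial). Buffer was 25 mM Tris, 140 mM NaCl, 25 mM NaH2PO4, pH 7.4. […] Stopped with LaCl3/sodium acetate pH 4.0 to precipitate unreacted substrate, then filtered; adenosine in the filtrate counted by scintillation. Ki derived from IC50 by Cheng–Prusoff.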

The nature of series [15]: Metabolic stability in rat liver microsomes assessed as compound degradation at 200 uM after 30 mins in presence of NADPH regenerative system at 37 degC by LC-MS analysis. Format: ADME, Microsome. The conditions noted are these: read-out: Drug degradation. An outline of the steps: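 Rat liver microsomes (2 mg) incubated with compound at 200 μM in 2 mL at 37 °C for various times. Stopped with ice-cold acetonitrile and centrifuged. Supernatant analysed by LC-MS as percentage remaining. Three separate experiments in duplicate.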

The structures appear in SMILES notation. The source made the active and inactive calls. The rule behind the calls is not given here.

Sequence of P2Y purinoceptor 1 (Homo sapiens) (P47900 whole entry): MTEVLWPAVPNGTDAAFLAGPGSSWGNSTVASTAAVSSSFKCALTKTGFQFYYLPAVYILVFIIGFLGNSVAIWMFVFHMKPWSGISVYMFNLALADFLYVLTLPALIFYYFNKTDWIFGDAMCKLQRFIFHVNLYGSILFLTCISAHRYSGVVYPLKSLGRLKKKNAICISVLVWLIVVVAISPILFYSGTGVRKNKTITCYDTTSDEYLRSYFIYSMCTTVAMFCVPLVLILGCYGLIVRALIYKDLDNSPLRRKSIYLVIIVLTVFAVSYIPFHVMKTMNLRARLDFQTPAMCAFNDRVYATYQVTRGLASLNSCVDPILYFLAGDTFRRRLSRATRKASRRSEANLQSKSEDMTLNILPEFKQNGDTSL
Sequence of P2Y purinoceptor 12 (Homo sapiens) (Q9H244 whole entry): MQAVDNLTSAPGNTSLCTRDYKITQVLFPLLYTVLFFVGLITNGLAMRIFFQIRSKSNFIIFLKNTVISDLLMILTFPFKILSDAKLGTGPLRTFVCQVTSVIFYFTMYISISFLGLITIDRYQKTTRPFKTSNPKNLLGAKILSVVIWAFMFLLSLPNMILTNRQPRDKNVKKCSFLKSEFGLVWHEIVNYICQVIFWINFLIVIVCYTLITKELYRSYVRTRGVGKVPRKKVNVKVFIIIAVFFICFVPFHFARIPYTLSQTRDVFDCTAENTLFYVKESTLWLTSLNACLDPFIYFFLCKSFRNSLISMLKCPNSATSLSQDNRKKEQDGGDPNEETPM
T2 sequence (P21589 whole entry): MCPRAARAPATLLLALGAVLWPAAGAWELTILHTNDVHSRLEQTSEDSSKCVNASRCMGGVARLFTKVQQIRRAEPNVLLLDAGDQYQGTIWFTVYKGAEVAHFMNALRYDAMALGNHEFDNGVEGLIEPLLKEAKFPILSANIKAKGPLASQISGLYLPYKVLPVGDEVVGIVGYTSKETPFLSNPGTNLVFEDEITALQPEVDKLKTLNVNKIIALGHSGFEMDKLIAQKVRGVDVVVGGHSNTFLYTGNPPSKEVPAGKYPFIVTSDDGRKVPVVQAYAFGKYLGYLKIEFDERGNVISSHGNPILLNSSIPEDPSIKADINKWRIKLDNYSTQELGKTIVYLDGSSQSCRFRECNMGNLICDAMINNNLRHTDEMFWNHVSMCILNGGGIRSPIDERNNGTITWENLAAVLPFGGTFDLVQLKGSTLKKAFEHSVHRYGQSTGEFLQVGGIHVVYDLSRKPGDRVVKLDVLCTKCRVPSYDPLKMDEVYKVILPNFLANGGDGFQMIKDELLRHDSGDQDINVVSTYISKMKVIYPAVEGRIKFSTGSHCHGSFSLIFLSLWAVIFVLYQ

As for `Nc1ncnc2c1ncn2[C@@H]1O[C@H](COP(=O)(O)OP(=O)(O)O)[C@@H](O)[C@H]1O`, the result in series [1] and in series [2] was Active.
Regarding `Nc1nc(Cl)c2ncn([C@@H]3O[C@H](COP(=O)(O)CP(=O)(O)O)[C@@H](O)[C@H]3O)c2n1`, the Ki in series [3] was 268 nM; in series [4], 23.6 nM; in series [5], 32.2 nM. In addition, the Ratio Ki in series [6] was 6.3. The inhibition entry in series [7], in [8] and in series [9] was “inactive” throughout. For the same compound, the outcome in [1] and in series [2] was inactive.
Turning to `Nc1nc(I)nc2c1ncn2[C@@H]1O[C@H](COP(=O)(O)CP(=O)(O)O)[C@@H](O)[C@H]1O`, the figures for the Ki in series [3], in [4] and in series [5] were 15.1 nM, 3.59 nM and 3.33 nM, respectively. For the same compound, the inhibition entry in series [7], in series [8] and in [9] was “inactive” throughout. Further, the metabolised at 5 h, 200 µM in [10] is less than 25%. The remaining at 2 h, 200 µM in series [11] was 100%. In addition, the metabolised at 2 h, 200 µM in series [12] is less than 40%.
As to `Nc1nc(N2CCNCC2)nc2c1ncn2[C@@H]1O[C@H](COP(=O)(O)CP(=O)(O)O)[C@@H](O)[C@H]1O`, the Ki amounted to 2290 nM in [3], 184 nM in series [4] and 238 nM in [5]. The Ratio Ki in series [6] stood at 12.5.
Turning to `Nc1nc(SCCC2CCCCC2)nc2c1ncn2[C@@H]1O[C@H](COP(=O)(O)CP(=O)(O)O)[C@@H](O)[C@H]1O`, the figures for the Ki in [3], in series [4] and in series [5] were 56.6 nM, 46.9 nM and 49.1 nM, respectively. The inhibition result in series [7], in series [8] and in [9] was “inactive” throughout. The result in [1] and in series [2] was inactive.
Take `Nc1nc(Cl)nc2c1ncn2[C@@H]1O[C@H](COP(=O)(O)CP(=O)(O)O)[C@@H](O)[C@H]1O`: the inhibition constant Ki in series [3] is 18.6 nM; in [4] it was 5.93 nM; in [5], 4.57 nM. Also, the inhibition entry in series [7], in series [8] and in [9] was “inactive” throughout. For the same compound, the outcome in series [1] and in [2] was inactive.
Turning to `Nc1nc(N)c2ncn([C@@H]3O[C@H](COP(=O)(O)CP(=O)(O)O)[C@@H](O)[C@H]3O)c2n1`, the figures for the Ki in [3], in [4] and in [5] were 90.6 nM, 38.8 nM and 35.7 nM, respectively.
Consider `Nc1nc(=O)[nH]c2c1ncn2[C@@H]1O[C@H](COP(=O)(O)CP(=O)(O)O)[C@@H](O)[C@H]1O`, for which the inhibitory constant (Ki) in series [3] was 326 nM.
`CN(Cc1ccccc1)c1nc(Cl)nc2c1ncn2[C@@H]1O[C@H](COP(=O)(O)CP(=O)(O)O)[C@@H](O)[C@H]1O`: the values for the Ki in series [13] and in series [14] were 0.318 nM and 0.746 nM, respectively.
For `Nc1nc2c(ncn2[C@@H]2O[C@H](COP(=O)(O)CP(=O)(O)O)[C@@H](O)[C@H]2O)c(=O)[nH]1` [PHOSPHOMETHYLPHOSPHONIC ACID GUANOSYL ESTER], the figures for the Ki in [3], in series [4] and in series [5] were 1110 nM, 410 nM and 255 nM, respectively.
Turning to `Nc1ncnc2c1ncn2[C@@H]1O[C@H](COP(=O)(O)CP(=O)(O)O)[C@@H](O)[C@H]1O` [PHOSPHOMETHYLPHOSPHONIC ACID ADENOSYL ESTER], the inhibitory constant (Ki) was determined as 197 nM in series [3] and 207 nM in series [5]. Also, the result in [1] and in [2] was Active. For the same compound, the metabolised at 5 h, 200 µM in series [10] was no more than 50%. Also, the metabolised at 0.5 h, 200 µM in [15] amounted to 100%.
Turning to `NNc1nc(N)c2ncn([C@@H]3O[C@H](COP(=O)(O)CP(=O)(O)O)[C@@H](O)[C@H]3O)c2n1`, the results for the Ki in [3], in series [4] and in [5] were 116 nM, 15.5 nM and 15.4 nM, respectively. The Ratio Ki in series [6] amounted to 7.5.
In the case of `C=CCSc1nc(N)c2ncn([C@@H]3O[C@H](COP(=O)(O)CP(=O)(O)O)[C@@H](O)[C@H]3O)c2n1`, the results for the Ki in series [3], in series [4] and in series [5] were 65.7 nM, 61.9 nM and 65.4 nM, respectively.

A word on the Ki: it is the equilibrium dissociation constant of an inhibitor or competing ligand from its target.

The values are drawn from ChEMBL document CHEMBL4402566, “2-Substituted α,β-Methylene-ADP Derivatives: Potent Competitive Ecto-5'-nucleotidase (CD73) Inhibitors with Variable Binding Modes” (J Med Chem, 2020).
